According to ChEMBL document CHEMBL1255403, “Genetic dissection of azole resistance mechanisms in Candida albicans and their validation in a mouse model of disseminated infection” (2010):
Values after ≈ are worked out from the molar mass of the structure shown.

Key:
Type in all cases: functional
[1] = system: Candida albicans; assay: Antibacterial activity against Fluconazole resistant Candida albicans DSY3083 containing tac1delta/delta genotype by EUCAST standards based broth microdilution method
Outline: (§1)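 Cells grew overnight in YEPD at 30°C and were diluted to 5 × 10^4 cells/ml in RPMI 1640 (MOPS 0.165 M, pH 7, 2% glucose, 1% DMSO). Drug from aqueous stock was 100-fold diluted. Plates ran 24 h at 35°C and were read at 450 nm. MIC was the concentration giving >50% OD decrease versus drug-free control.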

[2] = system: Candida albicans; assay: Antibacterial activity against Fluconazole resistant Candida albicans DSY3706 containing tac1delta/delta ERG11-1/ERG11-1 genotype by EUCAST standards based broth microdilution method; outline: as §1
[3] = system: Candida albicans; assay: Antibacterial activity against Fluconazole resistant Candida albicans DSY3752 containing (TAC1-5/TAC1-5 ERG11-1/ERG11-1) genotype by EUCAST standards based broth microdilution method; outline: as §1
[4] = system: Candida albicans; assay: Antibacterial activity against Fluconazole resistant Candida albicans DSY3608 containing tac1delta/delta ERG11-1/ERG11-1 (TAC1-1) genotype by EUCAST standards based broth microdilution method; outline: as §1
[5] = system: Candida albicans; assay: […] activity against Fluconazole resistant Candida albicans DSY3752 containing (TAC1-5/TAC1-5 ERG11-1/ERG11-1) genotype by EUCAST standards based broth microdilution method sCandida albicans DSY294
[6] = system: Candida albicans; assay: Antibacterial activity against Fluconazole resistant Candida albicans DSY3604 containing tac1delta/delta ERG11-1/ERG11-5 genotype by EUCAST standards based broth microdilution method; outline: as §1
[7] = system: Candida albicans; assay: […] activity against Fluconazole resistant Candida albicans DSY3706 containing tac1delta/delta ERG11-1/ERG11-1 genotype by EUCAST standards based broth microdilution method sCandida albicans DSY294
[8] = system: Candida albicans; assay: […] activity against Fluconazole resistant Candida albicans DSY3608 containing tac1delta/delta ERG11-1/ERG11-1 (TAC1-1) genotype by EUCAST standards based broth microdilution method sCandida albicans DSY294
[9] = system: Candida albicans; assay: Antibacterial activity against Fluconazole resistant Candida albicans DSY296 overexpressing multidrug transporter gene CDR1 and CDR2 and containing ERG11 G464S mutation by EUCAST standards based broth microdilution method; outline: as §1
[10] = system: Candida albicans; assay: Antibacterial activity against Fluconazole resistant Candida albicans DSY3606 containing tac1delta/delta ERG11-1/ERG11-1 (TAC1-5) genotype by EUCAST standards based broth microdilution method sCandida albicans DSY294
[11] = system: Candida albicans; assay: Antibacterial activity against Fluconazole resistant Candida albicans DSY3604 containing tac1delta/delta ERG11-1/ERG11-5 genotype by EUCAST standards based broth microdilution method sCandida albicans DSY294
[12] = system: Candida albicans; assay: Antibacterial activity against azole-susceptible Candida albicans DSY294 by EUCAST standards based broth microdilution method; outline: as §1
[13] = system: Candida albicans; assay: Antibacterial activity against Fluconazole resistant Candida albicans DSY3083 containing tac1delta/delta genotype by EUCAST standards based broth microdilution method sCandida albicans DSY294
[14] = system: Candida albicans; assay: Antibacterial activity against Fluconazole resistant Candida albicans DSY3606 containing tac1delta/delta ERG11-1/ERG11-1 (TAC1-5) genotype by EUCAST standards based broth microdilution method; outline: as §1
[15] = system: Candida albicans; assay: […] activity against Fluconazole resistant Candida albicans DSY296 overexpressing multidrug transporter gene CDR1 and CDR2 and containing ERG11 G464S mutation by EUCAST standards based broth microdilution method relative to wildtype sCandida albicans DSY294
[16] = system: Candida albicans; assay: (§2) Antibacterial activity against Fluconazole resistant Candida albicans DSY296 overexpressing multidrug transporter gene CDR1 and CDR2 and containing ERG11 G464S mutation containing CIp10 to restore URA3 function infected in BALB/c mouse assessed as reduction in kidney microbial burden administered intraperitoneally 1 hr post bacterial challenge measured 3 days post infection
Outline: (§3)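 At 72 h the left kidney was homogenised in saline and viable counts taken as log10 CFU/g. ED50 was the dose lowering the mean burden >1.5 log below controls.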

[17] = system: Candida albicans; assay: as §2, with “mouse” for “mouse assessed as reduction in kidney microbial burden”
Outline: (§4)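 Female BALB/c mice (18–22 g) infected i.v. with a saline suspension of NGY-grown yeast. The challenge inoculum was strain-specific, set by pilot dose-finding. […] Endpoint at 72 h. Median of ED50s from kidney burden, weight change and outcome score.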

[18] = system: Candida albicans; assay: Antibacterial activity against Fluconazole resistant Candida albicans DSY3083 containing tac1delta/delta genotype containing CIp10 to restore URA3 function infected in BALB/c mouse administered intraperitoneally 1 hr post bacterial challenge measured 3 days post infection; outline: as §4
[19] = system: Candida albicans; assay: (§5) […] activity against Fluconazole resistant Candida albicans DSY3606 containing tac1delta/delta ERG11-1/ERG11-1 (TAC1-5) genotype infected in BALB/c mouse assessed as weight change administered intraperitoneally 1 hr post […] measured 3 days post infection
[20] = system: Candida albicans; assay: as §2, with “weight change” for “reduction in kidney microbial burden”
[21] = system: Candida albicans; assay: (§6) Antibacterial activity against Fluconazole resistant Candida albicans DSY3083 containing tac1delta/delta genotype containing CIp10 to restore URA3 function infected in BALB/c mouse assessed as weight change administered intraperitoneally 1 hr post bacterial challenge measured 3 days post infection
[22] = system: Candida albicans; assay: Antibacterial activity against azole-susceptible Candida albicans DSY294 containing CIp10 to restore URA3 function infected in BALB/c mouse assessed as weight change administered intraperitoneally 1 hr post bacterial challenge measured 3 days post infection
Outline: (§7)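 Female BALB/c mice (18 to 22 g) infected i.v. with saline suspension of C. albicans grown overnight in NGY medium. […] Percentage body weight change over 3 days; ED50 = dose reducing mean weight change below 50% of controls.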

[23] = system: Candida albicans; assay: Antibacterial activity against azole-susceptible Candida albicans DSY294 containing CIp10 to restore URA3 function infected in BALB/c mouse assessed as reduction in kidney microbial burden administered intraperitoneally 1 hr post bacterial challenge measured 3 days post infection; outline: as §3
[24] = system: Candida albicans; assay: as §6, with “effect on infection outcome score” for “weight change”
Outline: (§8)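 Intravenous infection of female BALB/c mice with a strain-specific inoculum. […] ED50 was derived from the 3-day infection outcome score at 72 h.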

[25] = system: Candida albicans; assay: Antibacterial activity against Fluconazole resistant Candida albicans DSY3706 containing tac1delta/delta ERG11-1/ERG11-1 genotype infected in BALB/c mouse assessed as weight change administered intraperitoneally 1 hr post bacterial challenge measured 3 days post infection; outline: as §7
[26] = system: Candida albicans; assay: (§9) Antibacterial activity against Fluconazole resistant Candida albicans DSY3706 containing tac1delta/delta ERG11-1/ERG11-1 genotype infected in BALB/c mouse assessed as reduction in kidney microbial burden administered intraperitoneally 1 hr post bacterial challenge measured 3 days post infection; outline: as §3
[27] = system: Candida albicans; assay: as §6, with “reduction in kidney microbial burden” for “weight change”; outline: as §3
[28] = system: Candida albicans; assay: as §2, with “effect on infection outcome score” for “reduction in kidney microbial burden”; outline: as §8
[29] = system: Candida albicans; assay: as §9, with “DSY3606” for “DSY3706”, “ERG11-1/ERG11-1 (TAC1-5)” for “ERG11-1/ERG11-1”; outline: as §3
[30] = system: Candida albicans; assay: Antibacterial activity against azole-susceptible Candida albicans DSY294 containing CIp10 to restore URA3 function infected in BALB/c mouse administered intraperitoneally 1 hr post bacterial challenge measured 3 days post infection; outline: as §4
[31] = system: Candida albicans; assay: Antibacterial activity against Fluconazole resistant Candida albicans DSY3606 containing tac1delta/delta ERG11-1/ERG11-1 (TAC1-5) genotype infected in BALB/c mouse administered intraperitoneally 1 hr post bacterial challenge measured 3 days post infection; outline: as §4
[32] = system: Candida albicans; assay: as §5, with “effect on infection outcome score” for “weight change”; outline: as §8
[33] = system: Candida albicans; assay: Antibacterial activity against Fluconazole resistant Candida albicans DSY3706 containing tac1delta/delta ERG11-1/ERG11-1 genotype infected in BALB/c mouse assessed as effect on infection outcome score administered intraperitoneally 1 hr post bacterial challenge measured 3 days post infection; outline: as §8
[34] = system: Candida albicans; assay: Antibacterial activity against azole-susceptible Candida albicans DSY294 containing CIp10 to restore URA3 function infected in BALB/c mouse assessed as effect on infection outcome score administered intraperitoneally 1 hr post bacterial challenge measured 3 days post infection; outline: as §8
[35] = system: Candida albicans; assay: Antibacterial activity against Fluconazole resistant Candida albicans DSY3706 containing tac1delta/delta ERG11-1/ERG11-1 genotype infected in BALB/c mouse administered intraperitoneally 1 hr post bacterial challenge measured 3 days post infection; outline: as §4

CCC(C)n1ncn(-c2ccc(N3CCN(c4ccc(OCC5COC(Cn6cncn6)(c6ccc(Cl)cc6Cl)O5)cc4)CC3)cc2)c1=O (centres undefined) [ITRACONAZOLE]
MIC [1]: 0.031 µg/mL (≈ 0.0439 µM)
MIC [2]: 0.0156 µg/mL (≈ 0.0221 µM)
MIC [3]: 0.25 µg/mL (≈ 0.354 µM)
MIC [4]: 0.031 µg/mL (≈ 0.0439 µM)
fold change (FC) [5]: 16
MIC [6]: 0.031 µg/mL (≈ 0.0439 µM)
fold change (FC) [7]: 1
fold change (FC) [8]: 2
MIC [9]: 0.25 µg/mL (≈ 0.354 µM)
fold change (FC) [10]: 8
fold change (FC) [11]: 2
MIC [12]: 0.0156 µg/mL (≈ 0.0221 µM)
fold change (FC) [13]: 2
MIC [14]: 0.125 µg/mL (≈ 0.177 µM)
fold change (FC) [15]: 16

C[C@@H](c1ncncc1F)[C@](O)(Cn1cncn1)c1ccc(F)cc1F [VORICONAZOLE]
MIC [1]: 0.125 µg/mL (≈ 0.358 µM)
MIC [2]: 0.0078 µg/mL (≈ 0.0223 µM)
MIC [3]: 0.125 µg/mL (≈ 0.358 µM)
MIC [4]: 0.0078 µg/mL (≈ 0.0223 µM)
fold change (FC) [5]: 16
MIC [6]: 0.0625 µg/mL (≈ 0.179 µM)
fold change (FC) [7]: 1
fold change (FC) [8]: 1
MIC [9]: 2 µg/mL (≈ 5.73 µM)
fold change (FC) [10]: 16
fold change (FC) [11]: 8
MIC [12]: 0.0078 µg/mL (≈ 0.0223 µM)
fold change (FC) [13]: 16
MIC [14]: 0.125 µg/mL (≈ 0.358 µM)
fold change (FC) [15]: 256

CC[C@@H]([C@H](C)O)n1ncn(-c2ccc(N3CCN(c4ccc(OC[C@@H]5CO[C@@](Cn6cncn6)(c6ccc(F)cc6F)C5)cc4)CC3)cc2)c1=O [POSACONAZOLE]
MIC [1]: 0.031 µg/mL (≈ 0.0442 µM)
MIC [2]: 0.031 µg/mL (≈ 0.0442 µM)
MIC [3]: 0.25 µg/mL (≈ 0.357 µM)
MIC [4]: 0.031 µg/mL (≈ 0.0442 µM)
fold change (FC) [5]: 8
MIC [6]: 0.031 µg/mL (≈ 0.0442 µM)
fold change (FC) [7]: 1
fold change (FC) [8]: 1
MIC [9]: 0.25 µg/mL (≈ 0.357 µM)
fold change (FC) [10]: 8
fold change (FC) [11]: 1
MIC [12]: 0.0312 µg/mL (≈ 0.0445 µM)
fold change (FC) [13]: 1
MIC [14]: 0.25 µg/mL (≈ 0.357 µM)
fold change (FC) [15]: 8

OC(Cn1cncn1)(Cn1cncn1)c1ccc(F)cc1F [FLUCONAZOLE]
MIC [16]: > 200 µg/mL
MIC [17]: 200 µg/mL (≈ 653 µM)
MIC [18]: 10 µg/mL (≈ 32.7 µM)
MIC [1]: 4 µg/mL (≈ 13.1 µM)
MIC [19]: 120 µg/mL (≈ 392 µM)
MIC [2]: 0.25 µg/mL (≈ 0.816 µM)
MIC [3]: 4 µg/mL (≈ 13.1 µM)
MIC [20]: 120 µg/mL (≈ 392 µM)
MIC [21]: 10 µg/mL (≈ 32.7 µM)
MIC [22]: 1 µg/mL (≈ 3.27 µM)
MIC [4]: 0.25 µg/mL (≈ 0.816 µM)
fold change (FC) [5]: 16
MIC [6]: 2 µg/mL (≈ 6.53 µM)
MIC [23]: 10 µg/mL
fold change (FC) [7]: 1
MIC [24]: 10 µg/mL (≈ 32.7 µM)
fold change (FC) [8]: 1
MIC [9]: 64 µg/mL (≈ 209 µM)
MIC [25]: 1 µg/mL (≈ 3.27 µM)
MIC [26]: 3.5 µg/mL
fold change (FC) [10]: 16
MIC [27]: 10 µg/mL
fold change (FC) [11]: 8
MIC [28]: 200 µg/mL (≈ 653 µM)
MIC [12]: 0.25 µg/mL (≈ 0.816 µM)
MIC [29]: 120 µg/mL
fold change (FC) [13]: 16
MIC [14]: 4 µg/mL (≈ 13.1 µM)
MIC [30]: 3.5 µg/mL (≈ 11.4 µM)
MIC [31]: 120 µg/mL (≈ 392 µM)
MIC [32]: 120 µg/mL (≈ 392 µM)
MIC [33]: 3.5 µg/mL (≈ 11.4 µM)
MIC [34]: 3.5 µg/mL (≈ 11.4 µM)
MIC [35]: 3.5 µg/mL (≈ 11.4 µM)
